According to PubChem BioAssay:
Records with an inconclusive call do not appear.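 How the source made its calls, unless noted: active means viability increase at or above a cutoff of the median across tested compounds plus 3 SD (cut at about 8.5% in these data, passing the limit was not always enough); inconclusive means some gains above the cutoff, reason not given; inactive means the rest.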

How the values were obtained:
[1] = OD615 S. cerevisiae growth inhibition, permissive medium, pilot counter-assay, permissive growth control for S. cerevisiae lifespan shortening project (AID 705;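 active means growth inhibition above 25% in both replicates, a cutoff set 3 SD above the mean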); details: OD615, 24 h, at 10 µM, stronger effect = higher value
How it was run: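 Material: engineered DeaD yeast; compound dosing: one dose 10 µM, DMSO 0.25% final; measure: yeast growth inhibition indicated by reduced 24 h OD615; detection: OD615 turbidity read; incubation: cells pre-grown 4 h, then 24 h compound exposure, 30 °C humidified; medium: permissive synthetic complete medium with raffinose and galactose carbon sources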

[2] = Restrictive medium S. cerevisiae growth inhibition, OD615, pilot screen of yeast lifespan reduction project, restrictive growth control (AID 706;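 active means growth inhibition above a set limit, 3 SD over mean compound inhibition, in both replicates, cut at about 43% in these data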;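 further: modified DeaD lifespan yeast strain shifted to restrictive glucose medium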); details: OD615, 48 h, at 10 µM, stronger effect = higher value
How it was run: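 material = engineered S. cerevisiae DeaD strain | medium = glucose-based CSMM-D restrictive medium | times = 4 h pre-incubation, 48 h exposure at 30 °C | technique = OD615 absorbance reading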

[3] = viability gain of MRP-1-high H69AR cells under doxorubicin, pilot screen, MRP-1 activator project, CellTiter-Glo, duplicate (AID 807); details: H69AR viability with doxorubicin, CellTiter-Glo luminescence; at 10 µM; stronger effect = higher value;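 further: compound pretreatment 18-22 h then 72 h combined with doxorubicin; 0% = doxorubicin alone and 100% = vehicle without doxorubicin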
[4] = growth suppression of beta-catenin knockout HCT116, pilot screen, human colon tumor cells (AID 823;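 active means cell viability at or below a set limit in both duplicate runs, the limit being the all-compound median minus 4 SD, cut at about 23% in these data, passing the limit was not always enough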;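 further: 0% = wells killed by 20 µM Hyamine and 100% = untreated DMSO cell wells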); details: CellTiter-Glo, 60 h, at 10 µM, stronger effect = lower value
[5] = growth suppression of PTEN-deleted HCT116, pilot screen, cell-based, HCT116 clonal line, CellTiter-Glo (AID 824;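 active means viability at or below 27.92% in each of two runs, the all-compound median minus 4 SD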;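 further: 0% = 20 µM Hyamine control and 100% = vehicle cell control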); details: 60 h, at 10 µM, stronger effect = lower value
[6] = inhibitors of the yeast RAM network, pilot screen, dse1pr::URA3 reporter, 5-FOA selection (AID 869;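 active means inhibition over a set limit, the all-compound mean plus 3 SD, in both replicate runs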;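 further: 0% = DMSO wells with no growth and 100% = 10 µM 1-NA-PP1 with full growth; RAM network block rescues cells from 5-FOA so hits raise OD615 growth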); details: S. cerevisiae dse1pr::URA3 5-FOA growth, OD615, 2 d; at 10 µM; stronger effect = higher value; strain carries analog-sensitive mutant Cbk1 kinase
[7] = RAM signaling pathway blockade in yeast – S. cerevisiae, Pdr1DBD-CYC8 efflux-inhibited sensitized strain, primary screen (AID 1298;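 active means RAM network inhibition above 8.4% in each of two replicates, 3 SD over the compound average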;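 further: 0% = DMSO untreated cells without growth and 100% = 10 µM 1-NA-PP1 full growth; higher means more yeast growth rescued from 5-FOA killing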); details: S. cerevisiae cbk1-as DSE1-URA3 strain, 5-FOA growth OD615, 2 d; at 50 µM; stronger effect = higher value

Cc1cc(NCc2ccccc2)nc(-c2ccccc2O)n1
inactive: growth inhibition [1] -1.8% | growth inhibition [2] -4.48% | viability increase [3] -1.24% | viability [4] 69.5% | viability [5] 70% | inhibition [6] 0.345% | RAM network inhibition [7] 0.61%

CC1(C)Nc2ccccc2N(CCC(=O)N2CCOCC2)C1=O
inactive: growth inhibition [1] -13.2% | growth inhibition [2] 0.485% | viability increase [3] -0.6% | viability [4] 92.9% | viability [5] 96.4% | inhibition [6] 0.905% | RAM network inhibition [7] 2.81%

COc1ccc(N2CCCCn3c2nc2c3c(=O)[nH]c(=O)n2C)cc1
inactive: growth inhibition [1] -18.4% | growth inhibition [2] -15.6% | viability increase [3] -2.97% | viability [4] 90.3% | viability [5] 90.9% | inhibition [6] 1.88% | RAM network inhibition [7] 2.42%

O=C(CSCC(=O)N1CCOCC1)Nc1nc(-c2ccc3c(c2)OCO3)cs1
inactive: growth inhibition [1] -15% | growth inhibition [2] -3.92% | viability increase [3] -3.99% | viability [4] 100% | viability [5] 97.3% | inhibition [6] 0.47% | RAM network inhibition [7] 6.38%

CN(Cc1ccccc1)C(=O)CCC(=O)N(C)Cc1ccccc1
inactive: growth inhibition [1] -1.99% | growth inhibition [2] 4.61% | viability increase [3] -0.27% | viability [4] 103% | viability [5] 90.2% | inhibition [6] 0.97% | RAM network inhibition [7] -0.11%

COc1ccc(F)cc1S(=O)(=O)Nc1ccc2c(c1)OCCO2
inactive: growth inhibition [1] -3.12% | growth inhibition [2] -5.07% | viability increase [3] -1.33% | viability [4] 91.1% | viability [5] 86.6% | inhibition [6] 2.45% | RAM network inhibition [7] 2.35%

CCCc1cc(=O)[nH]c(SCC(=O)N2CCN(S(=O)(=O)c3ccc(C)cc3)C2)n1
inactive: growth inhibition [1] -4.67% | growth inhibition [2] -21.2% | viability increase [3] -1.75% | viability [4] 98.8% | viability [5] 85.6% | inhibition [6] 2.64% | RAM network inhibition [7] 3.8%

COC(=O)c1cc(-c2ccc(Br)cc2)on1
inactive: growth inhibition [1] 1.85% | growth inhibition [2] 1.59% | viability increase [3] -2.76% | viability [4] 102% | viability [5] 96.6% | inhibition [6] 0.09% | RAM network inhibition [7] 1.79%

Cc1ccccc1-n1c(Cn2c(=O)sc3ccccc32)nnc1SCC(=O)N1CCOCC1
inactive: growth inhibition [1] -5.92% | growth inhibition [2] -11.6% | viability increase [3] -1.91% | viability [4] 102% | viability [5] 100% | inhibition [6] 1.56% | RAM network inhibition [7] 1.01%

O=C1CSC(c2nn(-c3ccccc3)cc2-c2cc3ccccc3oc2=O)N1Cc1ccco1 (stereo not given)
inactive: growth inhibition [1] -1.13% | growth inhibition [2] 1.33% | viability increase [3] -4.75% | viability [4] 77.4% | viability [5] 76.9% | inhibition [6] 2.16% | RAM network inhibition [7] 2.95%

Cc1cc(C)c2c(n1)nn1c(C)c(CCC(=O)NCc3ccco3)c(C)nc21
inactive: growth inhibition [1] 3.4% | growth inhibition [2] 1.73% | viability increase [3] -4.82% | viability [4] 89.8% | viability [5] 94.8% | inhibition [6] 0.545% | RAM network inhibition [7] 2.09%

CCOC(=O)N1CCN(C(=O)C(NC(=O)C2CCC(C)CC2)C(C)C)CC1 (stereo not given)
inactive: growth inhibition [1] 10.9% | growth inhibition [2] 7.68% | viability increase [3] -0.76% | viability [4] 101% | viability [5] 99.9% | inhibition [6] -0.215% | RAM network inhibition [7] -0.98%

Cn1c(=O)c2c(nc(SCc3cc4c(cc3Cl)OCO4)n2C)n(C)c1=O
inactive: growth inhibition [1] -5.9% | growth inhibition [2] -0.11% | viability increase [3] -0.21% | viability [4] 99.6% | viability [5] 100% | inhibition [6] 1.15% | RAM network inhibition [7] 5.36%

COc1ccc(NC(=O)C2CCN(S(=O)(=O)c3ccc(C)cc3)CC2)cc1OC
inactive: growth inhibition [1] 4.97% | growth inhibition [2] 1.39% | viability increase [3] -3.08% | viability [4] 97.1% | viability [5] 101% | inhibition [6] 2.25% | RAM network inhibition [7] 4.75%

CC(=O)Nc1ccc(NC2(C)C(=O)c3ccccc3C2=O)cc1
inactive: growth inhibition [1] -0.27% | growth inhibition [2] -3.77% | viability increase [3] -1.88% | viability [4] 99.4% | viability [5] 102% | inhibition [6] 1.94% | RAM network inhibition [7] 1.23%
